# HEK293 NFkB inh = inhibitors of the PMA/ionomycin-induced NF-kB reporter in HEK293 cells; inhibition, % at 3 µM; AID 465; 0.21% of 62,000 active; HEK-293 NF-kB luciferase reporter, luminescence;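 active = inhibition above the mean of all tested compounds plus 3 SD, cut at about 40% in these data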
#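 System – HEK-293 cells with stable firefly luciferase reporter driven by four HIV NF-kB elements · Doses – one dose, 3 µM · Schedule – 1 h compound pre-incubation, 16 h PMA/ionomycin at 37 °C · Technique – luminescence from luciferase substrate reagent · Measure – percent inhibition normalized per plate to DMSO and reference-inhibitor controls · Replicates – tested once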
# AP ELISA ortho = alternative pathway complement inhibition, orthogonal assay. Human serum alternative complement pathway, LPS-coated ELISA, C3 deposition; tested in compound mixtures. inhibition, % at 5 µM. 0.08% of 62,000 active;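 active = inhibition above 30% in each of the two pooled mixtures holding the compound, so the lower value exceeds 30%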
#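 Test system: human serum alternative complement pathway, C3 deposition on LPS-coated wells; also added: Plate-bound LPS; doses: 5 µM per compound in ten-compound mixtures; schedule: 1 h at 37 °C; detection: Anti-C3 ELISA, OD 450 nm; evaluation: percent inhibition of C3 deposition onto LPS; repeats: two pool placements per compound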
# JNK3 blocker = JNK3 (human) kinase inhibition | purified JNK3 kinase activity, HTS | P53779 | inhibition, % at 8 µM | 0.61% of 60,000 active | AID 746; in the data active = inhibition above about 17%
# Target sequence (P53779 whole entry, looked up): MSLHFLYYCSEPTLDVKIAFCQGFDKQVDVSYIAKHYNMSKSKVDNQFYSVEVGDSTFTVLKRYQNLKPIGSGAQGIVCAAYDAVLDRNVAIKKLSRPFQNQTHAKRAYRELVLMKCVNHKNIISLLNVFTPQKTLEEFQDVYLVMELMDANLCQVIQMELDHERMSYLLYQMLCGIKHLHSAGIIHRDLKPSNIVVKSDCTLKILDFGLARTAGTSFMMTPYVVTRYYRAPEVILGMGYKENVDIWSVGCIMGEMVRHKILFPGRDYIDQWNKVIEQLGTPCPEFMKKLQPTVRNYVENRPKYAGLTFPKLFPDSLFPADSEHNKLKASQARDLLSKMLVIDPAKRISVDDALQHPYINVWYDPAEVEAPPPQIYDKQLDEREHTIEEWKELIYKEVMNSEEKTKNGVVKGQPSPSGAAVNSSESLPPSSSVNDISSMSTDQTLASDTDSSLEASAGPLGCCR
# MT1-MMP txn act = activates MT1-MMP transcription; activation factor at 10 µM; 0.16% of 86,000 active; AID 750; HT1080 MT1-MMP promoter luciferase reporter, luminescence, overnight; hits give high values;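 active = activation factor of at least 2 for MT1-MMP transcription at 10 µM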
# HER2 expr 66K = inhibitors of human Her2 kinase expression | P04626 | SKBR-3 HER2 protein level, AlphaScreen, 18-24 h; hits give low values | HER2 level % of control, % at 10 µM | 0.69% of 65,000 active;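 active = HER2 level under 5% of the carrier-only control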;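 also: lower value means stronger loss of Her2 protein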
# Hits are given with their value; - = inactive; . = no result shown. An excerpt weighted towards active compounds, which were near 1.1% of everything screened.
SMILES,HEK293 NFkB inh,AP ELISA ortho,JNK3 blocker,MT1-MMP txn act,HER2 expr 66K
O=C(COC(=O)C1CCN(S(=O)(=O)c2cc([N+](=O)[O-])ccc2Cl)CC1)Nc1ncc(Cl)cc1Cl,.,.,.,-,.
Cc1ccc2nc(Nc3ccccc3)c(/C=N/O)c(=O)n2c1,-,.,-,-,-25
O=C1CC(Cc2ccc(Cl)cc2)C(=O)N1c1ccncc1 (configuration not stated),.,.,.,-,.
COc1ccc(-n2ncc3c(N(C)C4CCCCC4)ncnc32)cc1,46,-,-,.,-
Cc1cccc(-n2ncc3c(N(C)C4CCCCC4)ncnc32)c1,62,-,-,.,-
COc1ccc(Cc2nc(-c3ccc(Br)cc3)no2)cc1,-,-,-,-,.
COc1ccccc1NS(=O)(=O)c1ccc(NC(C)=O)cc1,-,-,-,-,-
Cc1nnc(SCc2nnc(-c3ccccc3Br)o2)n1-c1ccccc1,-,-,-,-,-12
CCOC(=O)Cc1csc(NC(=O)COc2ccc3ccccc3c2)n1,.,.,.,-,.
O=C(c1ccco1)N1CCN(CCOCCOc2cccc3ccccc23)CC1,.,-,-,-,-
N#Cc1c(-c2ccco2)nc(SCc2ccc(F)cc2)[nH]c1=O,-,-,33,-,-
CCOCCCNC(=O)C(NC(=O)c1ccc2c(c1)OCO2)c1ccc(OC)cc1 (configuration not stated),-,-,.,-,-
CC1=C(C(=O)OCc2ccc3c(c2)OCO3)C(c2ccc(Cl)cc2)NC(=O)N1 (configuration not stated),67,-,-,-,-
CCOC(=O)N1CCN(S(=O)(=O)/C=C/c2ccccc2)CC1,-,-,-,-,-
CC1=C(C(=O)OCc2ccc3c(c2)OCO3)C(c2ccc(F)cc2)NC(=O)N1 (configuration not stated),45,-,-,.,-
O=C1NC2(CCCC2)N=C1c1ccc(Cl)cc1,-,-,-,-,-
CS(=O)(=O)N1CCN(c2ccccc2NC(=O)Cc2ccccc2)CC1,-,-,17,-,-
COc1ccc(-n2ncc3c(N4CCC(C)CC4)ncnc32)cc1,-,-,-,.,-
CCOC(=O)Cc1csc(NC(=O)COc2ccc(OC)cc2)n1,-,-,-,-,4.1
CN1C(=O)c2ccc(C(=O)NC3CCCCC3)cc2C1=O,-,41,-,-,-
O=C1CC(Sc2nnnn2C2CCCCC2)C(=O)N1c1ccccc1 (configuration not stated),-,.,-,-,-3.2
O=C(NCc1ccco1)C(Cc1ccccc1)N1C(=O)c2ccccc2C1=O (configuration not stated),-,-,-,-,-20
CCOC(=O)C1=C(C)NC(=O)NC1c1ccc2c(c1)OCCO2 (configuration not stated),-,-,-,-,-
CCOCCCNC(=O)C(c1ccc(OC)cc1)N(Cc1ccc2c(c1)OCO2)C(=O)CNC(C)=O (configuration not stated),-,-,.,-,-22
C=CCC1c2cccc(C(=O)O)c2C(=O)N1c1ccc(F)cc1 (configuration not stated),-,-,-,-,-
SMILES,HEK293 NFkB inh,AP ELISA ortho,JNK3 blocker,MT1-MMP txn act,HER2 expr 66K
COC(=O)/C=C/S(=O)(=O)c1ccc(NC(C)=O)cc1,-,-,-,-,-20
CCCN1C(=O)c2cc(C(=O)NC3CCCCCC3)ccc2C1O (configuration not stated),.,-,.,-,-
CCOP(=O)(c1ccccc1Cl)C1(O)CCCCC1 (configuration not stated),-,-,-,-,-28
O=C(O)CN1C(=O)CC(Cc2ccc(Cl)cc2)C1=O (configuration not stated),-,-,-,-,-20
Cc1ccc(C)c(NC(=O)CN(C)S(=O)(=O)c2ccc(F)cc2)c1,-,-,-,-,-
COc1cc(C(=O)N2CCN(c3cc(Cl)ccc3Cl)CC2)cc(OC)c1OC,43,-,-,-,-
CS(=O)(=O)N1CCN(c2ccccc2NC(=O)Cc2ccc(Cl)cc2)CC1,-,-,-,-,-
N#CC(C#N)=c1ccc2c(c1)NC1(CCCCC1)N=2,-,-,-,-,-26
Cc1nnc(SCc2nnc(-c3ccc(Cl)cc3)o2)n1-c1ccccc1,-,-,-,-,-
COc1ccc(C2=NCC(CSc3nnnn3C)S2)cc1 (configuration not stated),-,-,-,-,-
CCOc1ccccc1C(=O)N1CCN(c2cccc(Cl)c2)CC1,40,-,-,-,-
